Results reported in ChEMBL document CHEMBL1122647 (J Med Chem, 1984).

What was measured:
Mus musculus [1] = experiment: In vivo antitumor activity was evaluated against L1210 leukemia implanted mice by measuring percent increase in life span after intraperitoneal administration of compound at 0.06 mg/kg; format: functional
Procedure, shortened: (§1)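 Male B6D2F1J mice, five per group, were implanted ip with 10^5 L1210 cells on day 0. Treatment began on day 1. Drug was given ip in sterile water, twice daily on days 1-4 and 7-10, and as a single double-dose injection on days 5 and 6. Survival was recorded in days (range, and median treated/control), with % ILS derived from it. Body-weight change at 7 days was also recorded.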

Mus musculus [2] = experiment: In vivo antitumor activity was evaluated against L1210 leukemia implanted mice by measuring 7-day weight change after intraperitoneal administration of compound at 0.24 mg/kg; format: functional
Procedure, shortened: (§2)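 Groups of five male B6D2F1J mice were inoculated ip with 10^5 L1210 cells on day 0. Starting day 1, drug in sterile water was given ip bid on days 1-4 and 7-10, with a single double-dose injection on days 5 and 6. Percent body-weight change was recorded at day 7, along with survival range, median T/C and ILS.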

Mus musculus [3] = experiment: In vivo antitumor activity was evaluated against L1210 leukemia implanted mice by measuring 7-day weight change after intraperitoneal administration of compound at 0.12 mg/kg; format: functional
Procedure, shortened: (§3)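 Male B6D2F1J mice, five per group, were inoculated ip with 10^5 L1210 cells on day 0. Treatment began on day 1, given ip in sterile water twice daily on days 1-4 and 7-10, with a single double-dose injection on each of days 5 and 6. Read-outs were percent body weight change over 7 days, survival range in days, treated/control median survival, and percent increase in life span.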

Mus musculus [4] = experiment: In vivo antitumor activity was evaluated against L1210 leukemia implanted mice by measuring T/C median after intraperitoneal administration of compound at 0.12 mg/kg; T/C median=14/8; format: functional; procedure, shortened: as §3
Mus musculus [5] = experiment: In vivo antitumor activity was evaluated against L1210 leukemia implanted mice by measuring number of survival days after intraperitoneal administration of compound at 0.06 mg/kg at a range of 11-13; format: functional; procedure, shortened: as §1
Mus musculus [6] = experiment: In vivo antitumor activity was evaluated against L1210 leukemia implanted mice by measuring T/C median after intraperitoneal administration of compound at 0.24 mg/kg; T/C median=19/8; format: functional; procedure, shortened: as §1
Mus musculus [7] = experiment: In vivo antitumor activity was evaluated against L1210 leukemia implanted mice by measuring percent increase in life span after intraperitoneal administration of compound at 0.12 mg/kg; format: functional; procedure, shortened: as §3
Mus musculus [8] = experiment: In vivo antitumor activity was evaluated against L1210 leukemia implanted mice by measuring 7-day weight change after intraperitoneal administration of compound at 0.06 mg/kg; format: functional; procedure, shortened: as §2
Mus musculus [9] = experiment: In vivo antitumor activity was evaluated against L1210 leukemia implanted mice by measuring number of survival days after intraperitoneal administration of compound at 0.24 mg/kg at a range of 12-20; format: functional; procedure, shortened: as §1
Mus musculus [10] = experiment: In vivo antitumor activity was evaluated against L1210 leukemia implanted mice by measuring percent increase in life span after intraperitoneal administration of compound at 0.24 mg/kg; format: functional; procedure, shortened: as §1
Mus musculus [11] = experiment: In vivo antitumor activity was evaluated against L1210 leukemia implanted mice by measuring number of survival days after intraperitoneal administration of compound at 0.12 mg/kg at a range of 12-15; format: functional; procedure, shortened: as §3
[12] = biological target: T1, Dihydrofolate reductase (Mus musculus) (UniProt P00375)
T1 sequence (whole entry): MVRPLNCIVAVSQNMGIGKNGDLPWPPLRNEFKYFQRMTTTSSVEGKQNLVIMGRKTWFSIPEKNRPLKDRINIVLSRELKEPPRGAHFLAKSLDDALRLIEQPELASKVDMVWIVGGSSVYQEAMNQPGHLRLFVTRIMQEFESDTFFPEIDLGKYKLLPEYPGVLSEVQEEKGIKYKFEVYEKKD

L1210 = experiment: Compound was evaluated for its cytotoxicity against the L1210 murine leukemia cell culture; format: functional; settings: Mus musculus, read-out: ID50 (the source's name)
Mus musculus [13] = experiment: In vivo antitumor activity was evaluated against L1210 leukemia implanted mice by measuring percent increase in life span after intraperitoneal administration of compound at 16 mg/kg; format: functional; procedure, shortened: as §1
Mus musculus [14] = experiment: In vivo antitumor activity was evaluated against L1210 leukemia implanted mice by measuring 7-day weight change after intraperitoneal administration of compound at 12 mg/kg; format: functional; procedure, shortened: as §2
Mus musculus [15] = experiment: In vivo antitumor activity was evaluated against L1210 leukemia implanted mice by measuring percent increase in life span after intraperitoneal administration of compound at 8 mg/kg; format: functional; procedure, shortened: as §1
Mus musculus [16] = experiment: In vivo antitumor activity was evaluated against L1210 leukemia implanted mice by measuring number of survival days after intraperitoneal administration of compound at 8 mg/kg; at a range of 12-15; format: functional; procedure, shortened: as §1
Mus musculus [17] = experiment: In vivo antitumor activity was evaluated against L1210 leukemia implanted mice by measuring percent increase in life span after intraperitoneal administration of compound at 12 mg/kg; format: functional; procedure, shortened: as §1
Mus musculus [18] = experiment: In vivo antitumor activity was evaluated against L1210 leukemia implanted mice by measuring T/C median after intraperitoneal administration of compound at 16 mg/kg; T/C median=15/8; format: functional; procedure, shortened: as §1
Mus musculus [19] = experiment: In vivo antitumor activity was evaluated against L1210 leukemia implanted mice by measuring 7-day weight change after intraperitoneal administration of compound at 8 mg/kg; format: functional; procedure, shortened: as §2
Mus musculus [20] = experiment: In vivo antitumor activity was evaluated against L1210 leukemia implanted mice by measuring number of survival days after intraperitoneal administration of compound at 12 mg/kg; at a range of 13-15
Mus musculus [21] = experiment: In vivo antitumor activity was evaluated against L1210 leukemia implanted mice by measuring T/C median after intraperitoneal administration of compound at 12 mg/kg; T/C median=13/8; format: functional; procedure, shortened: as §1
Mus musculus [22] = experiment: In vivo antitumor activity was evaluated against L1210 leukemia implanted mice by measuring T/C median after intraperitoneal administration of compound at 8 mg/kg; T/C median=13/8; format: functional; procedure, shortened: as §1
Mus musculus [23] = experiment: In vivo antitumor activity was evaluated against L1210 leukemia implanted mice by measuring 7-day weight change after intraperitoneal administration of compound at 16 mg/kg; format: functional; procedure, shortened: as §2
Mus musculus [24] = experiment: In vivo antitumor activity was evaluated against L1210 leukemia implanted mice by measuring number of survival days after intraperitoneal administration of compound at 16 mg/kg; at a range of 15-17; format: functional; procedure, shortened: as §1
Mus musculus [25] = experiment: In vivo antitumor activity was evaluated against L1210 leukemia implanted mice by measuring percent increase in life span after intraperitoneal administration of compound at 32 mg/kg; format: functional; procedure, shortened: as §1
Mus musculus [26] = experiment: In vivo antitumor activity was evaluated against L1210 leukemia implanted mice by measuring number of survival days after intraperitoneal administration of compound at 16 mg/kg; at a range of 11-14; format: functional; procedure, shortened: as §1
Mus musculus [27] = experiment: In vivo antitumor activity was evaluated against L1210 leukemia implanted mice by measuring 7-day weight change after intraperitoneal administration of compound at 32 mg/kg; format: functional; procedure, shortened: as §2
Mus musculus [28] = experiment: In vivo antitumor activity was evaluated against L1210 leukemia implanted mice by measuring T/C median after intraperitoneal administration of compound at 16 mg/kg; T/C median=12/9; format: functional; procedure, shortened: as §1
Mus musculus [29] = experiment: In vivo antitumor activity was evaluated against L1210 leukemia implanted mice by measuring number of survival days after intraperitoneal administration of compound at 32 mg/kg; at a range of 12-16; format: functional; procedure, shortened: as §1
Mus musculus [30] = experiment: In vivo antitumor activity was evaluated against L1210 leukemia implanted mice by measuring T/C median after intraperitoneal administration of compound at 32 mg/kg; T/C median=13/9; format: functional; procedure, shortened: as §1

Work on `Nc1nc(N)c2nc(CNc3ccc(C(=O)N[C@@H](CCC(=O)O)C(=O)O)cc3)cnc2n1` [AMINOPTERIN] yielded an Activity (Mus musculus [1]) of 50%, a Weight change (Mus musculus [2]) of -12% and a Weight change (Mus musculus [3]) of 3%. For the same compound, the Survival days (Mus musculus [4]) was 14, the Survival days (Mus musculus [5]) was 11 and the Survival days (Mus musculus [6]) was 19. The Activity (Mus musculus [7]) was 75%, the Weight change (Mus musculus [8]) was 1% and the Survival days (Mus musculus [9]) was 12. The Activity (Mus musculus [10]) was 138%, the Survival days (Mus musculus [11]) was 12 and the ID50 [12] was 40 nM. The IC50 (L1210) was 3.1 nM.

`Nc1nc(N)c2nc(CNc3ccc(C(=O)NC(CS(=O)(=O)O)C(=O)O)cc3)cnc2n1` (configuration not stated) gave an Activity (Mus musculus [13]) of 88%, an Activity (Mus musculus [14]) of 2% and an Activity (Mus musculus [15]) of 62%. It also gave a Survival days (Mus musculus [16]) of 12, an Activity (Mus musculus [17]) of 62% and a Survival days (Mus musculus [18]) of 15. The Weight change (Mus musculus [19]) was 2%, the Survival days (Mus musculus [20]) was 13 and the ID50 [12] was 65 nM. For the same compound, the Survival days (Mus musculus [21]) was 13, the Survival days (Mus musculus [22]) was 13 and the IC50 (L1210) was 44 nM. It also gave a Weight change (Mus musculus [23]) of 0% and a Survival days (Mus musculus [24]) of 17.

Compound `CN(Cc1cnc2nc(N)nc(N)c2n1)c1ccc(C(=O)NC(CS(=O)(=O)O)C(=O)O)cc1` (configuration not stated) has an Activity (Mus musculus [25]) of 44%, a Survival days (Mus musculus [26]) of 11 and an Activity (Mus musculus [13]) of 33%. For the same compound, the Activity (Mus musculus [27]) was -1%, the Survival days (Mus musculus [28]) was 12 and the Survival days (Mus musculus [29]) was 12. The Survival days (Mus musculus [30]) was 13, the ID50 [12] was 45 nM and the IC50 (L1210) was 340 nM. For the same compound, the Weight change (Mus musculus [23]) was 2%.
